The list is not random: actives were taken first. Their share in the collection is about 3.9%.
697 NFkB inh = inhibitors of PMA/ionomycin-induced NF-kB reporter, 697 cells, primary screen, B-cell NF-kB inhibitor project, cell-based, luminescence, uHTS; 697 B-cell NF-kB luciferase reporter, 16 h; inhibition, % at 4 µM; actives 0.33% (n = 330,000); AID 435022, 2010; in the data active = inhibition above about 35%
Jurkat NFkB inh = inhibitors of induced NF-kB luciferase reporter, primary screen, TCR NF-kB activation inhibitor project, cell-based, luminescence, uHTS; Jurkat, PMA/ionomycin-induced NF-kB luciferase reporter; inhibition, % at 4 µM; AID 435003, 2010; actives 0.53% (n = 330,000); in the data active = inhibition above about 50%
CHOP inh = inhibitors of CHOP promoter induction, primary screen, cell-based, unfolded protein response, luciferase reporter; inhibition, % at 10 µM; CHO-K1 CHOP-promoter luciferase, tunicamycin-induced, 15-18 h; AID 2732, 2010; actives 3.8% (n = 220,000);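 active = compounds that reduced the stress-induced luciferase reporter signal by more than about 70% of percent inhibition, limit read from the data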
UPR XBP1 act = activators of adaptive XBP1 UPR arm, primary screen, cell-based, CHO-XBP1 luciferase reporter, luminescence, uHTS; IRE1-XBP1 UPR activation; percent of tunicamycin response, DMSO as zero; activation, % at 20 µM; actives 0.33% (n = 330,000); AID 463104, 2010;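 active = versus positive control, 20 µM dose yields 30% or more activation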
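Assay system: IRE1-XBP1 luciferase reporter CHO line. Input: 1000 cells/well. Buffer or medium: F12 with 10% serum. Doses: 20 µM, 1% DMSO. Times: overnight seeding at 37 °C, 6 h compound treatment at 37 °C. Technique: Steady-Glo luciferase glow luminescence, 10 min after reagent addition.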
Gli-Sufu block = Gli-Sufu pathway antagonists, primary screen, luciferase luminescence, Sufu-KO-LIGHT cells, uHTS | Sufu-KO-LIGHT fibroblasts, Gli luciferase reporter luminescence | inhibition, % at 5 µM | actives 0.74% (n = 340,000) | AID 588413, 2011;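 active = inhibition above about 55%, limit read from the data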
CHOP UPR activ = activators of apoptotic CHOP UPR arm, primary screen, cell-based, CHO-CHOP luciferase reporter, luminescence, uHTS; actives 0.34% (n = 330,000); AID 449763, 2010; UPR activation; percent of tunicamycin response over DMSO baseline; activation, % at 10 µM;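 active = at 10 µM dose, activation of 40% or more, normalized to positive control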
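Dosing – one dose, 10 µM in 0.5% DMSO · System – CHO-CHOP cells, stable luciferase reporter of PERK-eIF2a-CHOP signalling · Input – 500 cells/well · Control set – tunicamycin 10 µg/mL final as positive, DMSO-only wells as negative · Timing – 6 h compound treatment, 37 °C · Measure – % activation vs tunicamycin · Technique – luminescence read with Steady-Glo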
Numbers stand for hits; . = inactive; / = no result shown.

SMILES	697 NFkB inh	Jurkat NFkB inh	CHOP inh	UPR XBP1 act	Gli-Sufu block	CHOP UPR activ
CN(C(=O)/C(N=Nc1cccc(C(F)(F)F)c1)=C(\O)C(F)(F)F)c1ccccc1	.	.	73.0	.	.	.
O=C(/C=C/c1cccc(Cl)c1)Nc1ncccn1	.	.	.	.	.	.
OCCN(Cc1ccccc1)CC(O)COc1ccc(-c2ccccc2)cc1 (centres undefined)	.	.	76	.	.	.
Cc1cc(C(C)(C)C)ccc1OCCCCN1CCCC1	.	.	.	.	.	.
O=[N+]([O-])c1ccc(Nc2ccccc2)c2nonc12	.	.	/	.	.	.
CCc1cc2c(-c3ccccc3)cc(=O)oc2cc1OC(=O)c1cccs1	.	.	70	.	.	.
O=C(NCC1CC1)Nc1ccccc1F	.	.	/	.	.	.
Cc1c(C(=O)N2CCOCC2)c(S(=O)(=O)Nc2ccc(C(C)C)cc2)c(C)n1C	.	.	/	.	.	.
C=C(C)c1cccc(C(C)(C)NC(=O)N(Cc2ccccc2)Cc2ccco2)c1	.	.	82.8	.	.	.
CCOCc1nnc(NC(=O)c2c(-c3ccccc3)noc2C)s1	.	.	/	.	.	.
COC1=C(N)C(=O)c2nc(-c3nc(C(=O)O)c(C)c(-c4ccc(OC)c(OC)c4O)c3N)ccc2C1=O	.	.	81	.	89	.
Cc1cc(C)c(S(=O)(=O)Nc2nccs2)c(C)c1	.	.	/	.	.	.
COc1ccc(NCC(=O)N/N=C/c2c(C)nn(Cc3ccccc3)c2Cl)cc1	.	.	.	.	.	.
Cc1ccc(C)c(NC(=O)c2ccccc2NS(=O)(=O)c2cc([N+](=O)[O-])ccc2C)c1	.	.	74	.	.	.
CCn1c(=O)c(=O)n(CC)c2cc(S(=O)(=O)Nc3cc(C)ccc3C)ccc21	.	.	/	.	.	.
N#C/C(=C\c1ccccc1[N+](=O)[O-])C(=O)NCc1ccccc1	.	.	.	.	.	.
Cc1cnc(C(=O)OCC(=O)NCc2cccc(Cl)c2)cn1	.	.	/	.	.	.
Cn1c(C(=O)N2CCCC(C(=O)NCCCSC3CCCCC3)C2)cc2sccc21 (centres undefined)	.	.	73.5	.	.	.
Cc1[nH]c2c(ccc3ccccc32)c1C1C(CCN)C1(C)C (centres undefined)	.	.	92	.	.	.
CCN(CC)S(=O)(=O)c1cccc(N=Nc2sc(N)nc2C)c1	.	.	/	.	.	.
O=S(=O)(c1ccc(S(=O)(=O)N2CCN(C/C=C/c3ccccc3)CC2)cc1)N1CCCC1	.	.	87	.	.	.
Cc1cccc(OCC(=O)Nc2ccccc2-c2ccccc2)c1	/	/	85.0	/	.	/
Cc1[nH]n(-c2ccccc2)c(=O)c1C=Nc1ccc(S(=O)(=O)N=C(N)N)cc1	.	.	.	.	.	.
COC(=O)c1c(C)[nH]c(C(=O)CSc2nnnn2-c2ccccc2)c1C	.	.	77	.	.	.
O=C1CC(c2ccc3c(c2)OCCO3)Oc2ccccc21 (centres undefined)	.	.	/	.	.	.
SMILES	697 NFkB inh	Jurkat NFkB inh	CHOP inh	UPR XBP1 act	Gli-Sufu block	CHOP UPR activ
OC(COCc1ccc(Cl)cc1)CN1CCN(CC(O)COCc2ccc(Cl)cc2)CC1 (centres undefined)	.	.	88	.	.	.
CC(=N\Nc1ccc(Cl)cc1)/C(=N/O)C(=O)Nc1ccccc1	.	.	.	.	.	.
Cc1ccc(S(=O)(=O)N(C)C)cc1NC(=O)CSc1nc2ncc(Cl)cc2[nH]1	.	.	/	.	.	.
COc1ccc(S(=O)(=O)c2c(O)c3ccc(C(=O)Nc4ccc(F)cc4F)cc3[nH]c2=O)cc1	.	.	/	.	.	.
COc1ccc2c(c1)c1nc3ccccc3nc1n2CCn1c(=O)oc2ccccc21	.	.	95	.	.	.
COc1ccc(-n2c(C)nc3c(cnn3-c3ccc(C)c(C)c3)c2=O)cc1	.	.	73	.	.	.
NC(=O)c1nsc(C(=O)N(c2cccc(F)c2)C(C(=O)NCC2CCCO2)c2ccc3ncccc3c2)c1N (centres undefined)	.	.	/	.	.	.
CC(=O)C1=C(c2ccccc2)NC(=O)NC1c1ccccc1OCC(=O)Nc1ccccc1 (centres undefined)	.	.	72	.	.	.
O=S(=O)(NCc1ccccc1)c1ccc(S(=O)(=O)N2CCCCC2)cc1	.	.	72	.	.	.
COc1ccccc1NC(CC(=O)c1ccccc1)C(=O)OCC(=O)c1ccc(C)cc1 (centres undefined)	.	.	.	.	.	.
CCOC(=O)C1CCN(S(=O)(=O)c2ccc3c(c2)CC(=O)N3C)CC1	.	.	/	.	.	.
COC(=O)C(NC(=O)CCc1nnc2ccc(N3CCCCC3)nn12)C(C)C (centres undefined)	.	.	/	.	.	.
CSc1ccc(CN(C)C(=O)COc2ccc(C(=O)c3ccccc3)cc2)cc1	.	.	/	.	.	.
CCCC1Cc2c(sc3nc(SC)nc(N)c23)CO1 (centres undefined)	.	.	74	.	.	.
CC(=O)Nc1cc(NC(C)=O)cc(C(=O)OCC(=O)c2ccc3c(c2)OCO3)c1	.	.	/	.	.	.
Nc1ccc(Oc2cccc(Oc3ccc(N)cc3)c2)cc1	.	.	88.5	.	.	.
CCCCn1c(=N)n(CC(O)COc2ccccc2)c2ccccc21 (centres undefined)	.	.	.	.	.	.
CCc1ccc(-c2nc(CSCC(=O)N3CCN(c4ccccn4)CC3)c(C)o2)cc1	.	.	86	.	.	.
COc1ccc(-c2ccnc(-c3ccc(OCCCF)cc3)n2)cc1	.	.	71	.	.	.
CCCc1nc2sc(C(=O)OCC)c(N)c2c2c1COC(C)(C)C2	.	.	81	.	.	.
Cc1ccccc1-c1nnc(-c2ccccc2)o1	.	.	.	.	.	.
Cc1ccccc1-c1noc(-c2cccs2)n1	.	.	89.5	.	.	.
OC(COc1cccc2ccccc12)CN1CCN(c2ccccc2Cl)CC1 (centres undefined)	/	/	76	/	.	/
COC(=O)c1ccc(NC(=O)Nc2ccc(F)c(Cl)c2)cc1	.	.	86.0	.	.	.

High-throughput results (PubChem BioAssay)
